≈ marks a conversion by molar mass, not a printed value.
How the values were obtained:
Escherichia coli [1] = assay: Antimicrobial activity against multidrug-resistant Escherichia coli assessed as reduction in bacterial growth incubated for 20 hrs by broth microdilution analysis; format: functional
Procedure, shortened: (§1)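 MIC was determined by broth microdilution per CLSI/EUCAST. Inoculum was 10^5 CFU/mL in cation-adjusted Mueller-Hinton broth with TES, with compounds in DMSO, incubated 20 h at 35 °C. MIC was read visually as the lowest concentration without turbidity. Tetracycline was the plate control.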

Staphylococcus aureus [2] = assay: Antimicrobial activity against Staphylococcus aureus ATCC 29213 assessed as reduction in bacterial growth incubated for 20 hrs by broth microdilution analysis; format: functional; procedure, shortened: as §1
Escherichia coli [3] = assay: Antimicrobial activity against Escherichia coli ATCC 25922 assessed as reduction in bacterial growth incubated for 20 hrs by broth microdilution analysis; format: functional
Escherichia coli [4] = assay: Antimicrobial activity against Escherichia coli D22 assessed as reduction in bacterial growth incubated for 20 hrs by broth microdilution analysis; format: functional
Escherichia coli [5] = assay: Antimicrobial activity against Escherichia coli N43 assessed as reduction in bacterial growth incubated for 20 hrs by broth microdilution analysis; format: functional
Staphylococcus aureus [6] = assay: Antimicrobial activity against cefoxitin/ciprofloxacin/clindamycin/erythromycin/tetracycline/thiamulin/trimethoprim-resistant Staphylococcus aureus assessed as reduction in bacterial growth incubated for 20 hrs by broth microdilution analysis; format: functional; procedure, shortened: as §1
Klebsiella pneumoniae = assay: Antimicrobial activity against Klebsiella pneumoniae assessed as reduction in bacterial growth incubated for 20 hrs by broth microdilution analysis; format: functional
Acinetobacter baumannii = assay: Antimicrobial activity against Acinetobacter baumannii assessed as reduction in bacterial growth incubated for 20 hrs by broth microdilution analysis; format: functional
DNA gyrase [7] = target: DNA gyrase (Staphylococcus aureus, UniProt P0A0K8+P20831); assay: Inhibition of Staphylococcus aureus DNA gyrase supercoiling incubated for 30 mins in presence of ATP; format: protein-complex assay
DNA gyrase (Staphylococcus aureus, UniProt P0A0K8+P20831), sequence (P0A0K8 whole entry): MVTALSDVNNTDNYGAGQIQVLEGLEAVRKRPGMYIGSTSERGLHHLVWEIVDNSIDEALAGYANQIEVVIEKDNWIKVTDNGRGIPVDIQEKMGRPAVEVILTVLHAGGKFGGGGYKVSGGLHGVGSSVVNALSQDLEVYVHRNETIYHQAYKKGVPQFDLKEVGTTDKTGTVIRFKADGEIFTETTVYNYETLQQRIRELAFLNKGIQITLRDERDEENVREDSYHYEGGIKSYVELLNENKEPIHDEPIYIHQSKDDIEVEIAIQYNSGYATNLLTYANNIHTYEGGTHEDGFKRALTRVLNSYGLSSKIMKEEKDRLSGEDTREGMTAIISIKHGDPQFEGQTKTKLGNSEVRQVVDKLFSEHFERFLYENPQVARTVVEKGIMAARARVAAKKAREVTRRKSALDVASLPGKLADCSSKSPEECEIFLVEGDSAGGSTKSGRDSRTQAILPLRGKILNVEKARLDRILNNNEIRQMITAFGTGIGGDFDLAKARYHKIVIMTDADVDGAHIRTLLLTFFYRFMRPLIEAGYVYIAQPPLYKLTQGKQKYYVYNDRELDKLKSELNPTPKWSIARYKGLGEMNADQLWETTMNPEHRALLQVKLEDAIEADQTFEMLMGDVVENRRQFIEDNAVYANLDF
DNA gyrase (Staphylococcus aureus, UniProt P0A0K8+P20831), sequence (P20831 whole entry): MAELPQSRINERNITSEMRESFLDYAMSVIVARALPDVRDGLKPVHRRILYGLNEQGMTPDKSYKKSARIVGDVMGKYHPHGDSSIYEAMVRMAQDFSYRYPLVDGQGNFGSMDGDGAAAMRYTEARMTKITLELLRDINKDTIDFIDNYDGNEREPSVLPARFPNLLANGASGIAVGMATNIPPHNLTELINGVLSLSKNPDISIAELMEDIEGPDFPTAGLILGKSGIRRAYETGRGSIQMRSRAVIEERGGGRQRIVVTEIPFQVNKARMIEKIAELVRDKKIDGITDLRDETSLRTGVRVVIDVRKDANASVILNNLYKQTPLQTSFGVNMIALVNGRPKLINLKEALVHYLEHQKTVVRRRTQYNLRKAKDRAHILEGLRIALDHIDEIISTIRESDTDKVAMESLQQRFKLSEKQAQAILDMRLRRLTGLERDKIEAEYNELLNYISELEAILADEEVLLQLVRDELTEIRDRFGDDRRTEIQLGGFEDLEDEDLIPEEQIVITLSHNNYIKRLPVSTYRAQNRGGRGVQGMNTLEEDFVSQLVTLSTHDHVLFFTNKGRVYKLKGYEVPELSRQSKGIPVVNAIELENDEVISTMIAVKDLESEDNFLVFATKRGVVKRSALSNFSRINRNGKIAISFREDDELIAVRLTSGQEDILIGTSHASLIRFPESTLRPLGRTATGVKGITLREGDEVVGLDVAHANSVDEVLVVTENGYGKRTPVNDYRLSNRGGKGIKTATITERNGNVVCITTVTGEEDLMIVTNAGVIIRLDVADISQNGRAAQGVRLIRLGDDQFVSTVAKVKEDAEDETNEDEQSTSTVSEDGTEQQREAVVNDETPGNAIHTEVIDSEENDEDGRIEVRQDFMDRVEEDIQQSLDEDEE
Procedure, shortened: (§2)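 Gyrase supercoiling plate assay (triplex capture on streptavidin plates with immobilized biotinylated oligonucleotide): 1.5 U enzyme, 0.75 µg relaxed pNO1 plasmid, inhibitor in 10% DMSO/0.008% Tween-20, 37 °C 30 min, 30 µl. Buffer for E. coli: 35 mM Tris pH 7.5, 1 mM ATP; S. aureus: 40 mM HEPES-KOH pH 7.6, 2 mM ATP, 500 mM K-glutamate. Diamond dye fluorescence (ex 495/em 537 nm). Pre-screen 100 and 1 µM; IC50 from seven concentrations by four-parameter fit, mean of two runs.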

DNA gyrase [8] = target: DNA gyrase (Escherichia coli, UniProt P0AES4+P0AES6); assay: Inhibition of Escherichia coli DNA gyrase supercoiling incubated for 30 mins in presence of ATP; format: protein-complex assay; procedure, shortened: as §2
Topoisomerase IV = Topoisomerase IV (Staphylococcus aureus, UniProt P0C1S7+P0C1U9); assay: Inhibition of Staphylococcus aureus DNA topoisomerase 4 relaxation activity measured for 30 mins; format: protein-complex assay
Topoisomerase IV, sequence (P0C1U9 whole entry): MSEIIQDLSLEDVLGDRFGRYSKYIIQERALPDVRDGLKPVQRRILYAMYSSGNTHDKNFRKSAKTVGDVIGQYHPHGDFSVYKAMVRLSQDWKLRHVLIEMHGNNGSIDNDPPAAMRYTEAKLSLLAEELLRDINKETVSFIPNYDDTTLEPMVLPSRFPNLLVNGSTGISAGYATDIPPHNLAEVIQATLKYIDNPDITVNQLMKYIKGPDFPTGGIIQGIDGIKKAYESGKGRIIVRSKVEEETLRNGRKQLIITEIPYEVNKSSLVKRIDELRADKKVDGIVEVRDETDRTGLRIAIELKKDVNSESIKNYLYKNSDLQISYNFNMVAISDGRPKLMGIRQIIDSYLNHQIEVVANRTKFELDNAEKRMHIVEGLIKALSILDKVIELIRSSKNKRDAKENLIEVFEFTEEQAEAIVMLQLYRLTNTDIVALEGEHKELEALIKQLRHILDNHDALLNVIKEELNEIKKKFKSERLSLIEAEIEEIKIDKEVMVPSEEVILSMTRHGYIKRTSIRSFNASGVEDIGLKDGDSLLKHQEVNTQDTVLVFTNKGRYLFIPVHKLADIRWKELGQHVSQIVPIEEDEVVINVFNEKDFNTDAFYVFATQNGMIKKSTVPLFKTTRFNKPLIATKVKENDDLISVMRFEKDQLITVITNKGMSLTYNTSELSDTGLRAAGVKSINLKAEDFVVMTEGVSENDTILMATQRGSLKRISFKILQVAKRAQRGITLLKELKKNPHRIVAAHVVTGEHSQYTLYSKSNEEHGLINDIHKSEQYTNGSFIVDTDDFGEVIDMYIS
Topoisomerase IV, sequence (P0C1S7 whole entry): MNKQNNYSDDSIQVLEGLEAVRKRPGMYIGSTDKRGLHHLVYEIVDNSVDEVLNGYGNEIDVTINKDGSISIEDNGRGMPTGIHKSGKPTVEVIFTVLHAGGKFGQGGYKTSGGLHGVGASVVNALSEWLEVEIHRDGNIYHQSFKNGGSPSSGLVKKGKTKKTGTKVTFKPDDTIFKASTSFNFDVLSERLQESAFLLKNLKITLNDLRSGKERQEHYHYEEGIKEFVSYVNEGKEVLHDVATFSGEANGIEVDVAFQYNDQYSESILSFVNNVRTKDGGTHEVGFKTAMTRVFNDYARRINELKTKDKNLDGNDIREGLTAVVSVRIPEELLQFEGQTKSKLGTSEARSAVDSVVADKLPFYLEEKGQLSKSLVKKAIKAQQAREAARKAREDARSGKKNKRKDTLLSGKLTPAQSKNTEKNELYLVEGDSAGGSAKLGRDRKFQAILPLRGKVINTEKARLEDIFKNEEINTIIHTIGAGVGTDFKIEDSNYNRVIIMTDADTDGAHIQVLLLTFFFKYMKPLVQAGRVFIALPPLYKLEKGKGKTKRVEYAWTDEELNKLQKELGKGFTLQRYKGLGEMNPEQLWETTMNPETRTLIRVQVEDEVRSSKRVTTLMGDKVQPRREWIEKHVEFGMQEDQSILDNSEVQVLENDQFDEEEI
Procedure, shortened: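 TopoIV relaxation plate assay: 1.5 U enzyme with 0.75 µg supercoiled pNO1 plasmid, inhibitor in 10% DMSO/0.008% Tween-20, 37 °C 30 min; E. coli buffer 40 mM HEPES-KOH pH 7.6 with 1 mM ATP, S. aureus buffer 50 mM Tris pH 7.5 with 1.5 mM ATP.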

[9] = Inhibition of Escherichia coli DNA topoisomerase 4 relaxation activity measured for 30 mins
Procedure, shortened: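 TopoIV relaxation plate assay: 1.5 U enzyme with 0.75 µg supercoiled pNO1 plasmid, inhibitor in 10% DMSO/0.008% Tween-20, 37 °C 30 min; E. coli buffer 40 mM HEPES-KOH pH 7.6 with 1 mM ATP, S. aureus buffer 50 mM Tris pH 7.5 with 1.5 mM ATP. Triplex capture, Diamond dye fluorescence 495/537 nm.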

[10] = target: DNA topoisomerase 2-alpha (Homo sapiens) (UniProt P11388); assay: Inhibition of human DNA topoisomerase 2-alpha assessed as residual activity at 100 uM incubated for 30 mins relative to control
[11] = target: Voltage-gated inwardly rectifying potassium channel KCNH2 (Homo sapiens, UniProt Q12809); assay: Inhibition of hERG fluorescence polarization assay; format: toxicity
Voltage-gated inwardly rectifying potassium channel KCNH2, sequence (Q12809 whole entry): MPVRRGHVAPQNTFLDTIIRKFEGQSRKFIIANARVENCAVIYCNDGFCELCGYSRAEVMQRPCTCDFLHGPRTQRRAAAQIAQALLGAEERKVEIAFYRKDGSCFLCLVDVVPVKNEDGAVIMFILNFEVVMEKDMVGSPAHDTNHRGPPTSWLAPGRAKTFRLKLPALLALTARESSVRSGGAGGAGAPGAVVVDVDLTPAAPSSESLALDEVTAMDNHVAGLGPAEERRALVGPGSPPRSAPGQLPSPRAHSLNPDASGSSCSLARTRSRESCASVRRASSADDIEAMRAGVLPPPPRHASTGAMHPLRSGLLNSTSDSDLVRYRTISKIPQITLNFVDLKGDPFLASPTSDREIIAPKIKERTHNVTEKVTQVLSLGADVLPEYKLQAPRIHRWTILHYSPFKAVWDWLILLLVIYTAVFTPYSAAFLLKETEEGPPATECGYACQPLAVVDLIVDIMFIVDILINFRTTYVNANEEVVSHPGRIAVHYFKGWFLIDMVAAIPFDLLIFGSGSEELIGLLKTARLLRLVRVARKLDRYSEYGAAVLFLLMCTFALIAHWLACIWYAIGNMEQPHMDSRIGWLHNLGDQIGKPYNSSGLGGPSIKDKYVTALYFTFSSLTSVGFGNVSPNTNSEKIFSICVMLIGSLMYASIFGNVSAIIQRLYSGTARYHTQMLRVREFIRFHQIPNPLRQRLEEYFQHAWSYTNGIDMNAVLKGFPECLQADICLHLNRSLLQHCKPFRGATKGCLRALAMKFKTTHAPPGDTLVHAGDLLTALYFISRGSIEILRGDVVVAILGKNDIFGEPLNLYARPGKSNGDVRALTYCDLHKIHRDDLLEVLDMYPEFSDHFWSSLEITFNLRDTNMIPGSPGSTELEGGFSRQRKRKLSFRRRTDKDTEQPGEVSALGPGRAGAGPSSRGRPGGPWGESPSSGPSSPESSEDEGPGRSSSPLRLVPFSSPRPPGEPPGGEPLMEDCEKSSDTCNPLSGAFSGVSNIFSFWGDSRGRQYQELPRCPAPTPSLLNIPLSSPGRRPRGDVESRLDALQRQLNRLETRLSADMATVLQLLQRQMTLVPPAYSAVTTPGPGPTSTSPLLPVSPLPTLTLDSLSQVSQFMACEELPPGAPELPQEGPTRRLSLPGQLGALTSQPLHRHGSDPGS

HepG2 [12] = assay: Cytotoxicity against human HepG2 cells assessed as inhibition of cell growth at 50 uM incubated for 72 hrs by […]; format: functional; design: scale not given: the % may be the effect or the level left
Procedure, shortened: (§3)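 HepG2 in DMEM with 10% FBS, 2 mM glutamine, penicillin/streptomycin, 37 °C, 5% CO₂; seeded 8,000 cells/well, attached overnight, then treated 1.25–100 µM or vehicle for 72 h. Metabolic activity by CellTiter 96 Aqueous One (MTS) absorbance 492 nm.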

Staphylococcus aureus [13] = assay: Antimicrobial activity against cefoxitin/gentamicin/kanamycin/rifampicin/streptomycin/sulfamethoxazole/tetracycline-resistant Staphylococcus aureus assessed as reduction in bacterial growth incubated for 20 hrs by broth microdilution analysis; format: functional; procedure, shortened: as §1
Staphylococcus aureus [14] = assay: Antimicrobial activity against multidrug-resistant Staphylococcus aureus assessed as reduction in bacterial growth incubated for 20 hrs by broth microdilution analysis; format: functional; procedure, shortened: as §1
[15] = Antimicrobial activity against Salmonella alachua RDK 030c assessed as reduction in bacterial growth incubated for 20 hrs by broth microdilution analysis; format: functional
Pseudomonas aeruginosa = assay: Antimicrobial activity against Pseudomonas aeruginosa RDK 184 assessed as reduction in bacterial growth incubated for 20 hrs by broth microdilution analysis; format: functional
Enterococcus faecalis = assay: Antimicrobial activity against Enterococcus faecalis DRK 057 assessed as reduction in bacterial growth incubated for 20 hrs by broth microdilution analysis; format: functional
hERG [16] = assay: Selectivity index, ratio of IC50 for inhibition of hERG fluorescence polarization assay to MIC for antimicrobial activity against Staphylococcus aureus ATCC 29213 assessed as reduction in bacterial growth; format: toxicity; conditions: human; read-out: Selectivity Index
hERG [17] = assay: Selectivity index, ratio of IC50 for inhibition of hERG fluorescence polarization assay to MIC for antimicrobial activity against multidrug-resisitant Staphylococcus aureus assessed as reduction in bacterial growth; format: toxicity; conditions: human; read-out: Selectivity Index
HepG2 [18] = assay: Cytotoxicity against human HepG2 cells assessed as inhibition of cell growth incubated for 72 hrs by […]; format: functional, cell-based; conditions: HepG2, 72 h; procedure, shortened: as §3
[19] = Acute toxicity in zebrafish embryos assessed as lethal concentration compound administered from 6 hrs post fertilization and measured after 120 hrs post fertilization; design: species or system Danio rerio; conditions: in vivo
Procedure, shortened: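 Wild-type AB zebrafish embryos in E3 medium at 28 °C were exposed by immersion from 6 hpf to 0.39–25 µg/mL (top dose 12.5 µg/mL for one compound), with DMSO at most 0.25%. Controls were 0.25% DMSO and 25 µg/mL doxorubicin. Embryos were inspected daily for death and toxicity signs through 120 hpf. Runs were in triplicate, with 24 embryos per concentration.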

| Compound | MIC (Escherichia coli [1]) | MIC (Staphylococcus aureus [2]) | MIC (Escherichia coli [3]) | MIC (Escherichia coli [4]) | MIC (Escherichia coli [5]) | MIC (Staphylococcus aureus [6]) | MIC (Klebsiella pneumoniae) | MIC (Acinetobacter baumannii) | IC50 (DNA gyrase [7]) [nM] | IC50 (DNA gyrase [8]) [nM] | IC50 (Topoisomerase IV) [nM] | IC50 [9] [nM] | Activity [10] [%] | IC50 [11] [nM] | MIC (Staphylococcus aureus [13]) [µM] | MIC (Staphylococcus aureus [14]) [µM] | MIC [15] [µM] | MIC (Pseudomonas aeruginosa) [µM] | MIC (Enterococcus faecalis) [µM] | selectivity ratio (hERG [16]) | also measured |
| --- | --- | --- | --- | --- | --- | --- | --- | --- | --- | --- | --- | --- | --- | --- | --- | --- | --- | --- | --- | --- | --- |
| CN(C)[C@@H]1C(O)=C(C(N)=O)C(=O)[C@@]2(O)C(O)=C3C(=O)c4c(O)cccc4[C@@](C)(O)[C@H]3C[C@@H]12 [TETRACYCLINE] | > 4 µg/mL | 0.25 µg/mL | 1 µg/mL | 1 µg/mL | 0.25 µg/mL | > 4 µg/mL | > 4 µg/mL | > 4 µg/mL |  |  |  |  |  |  |  |  |  |  |  |  |  |
| COc1ccc2nccc(OC[C@H]3CC[C@H](NC(=O)c4cc(F)c(Br)c(F)c4)CC3)c2n1 | > 64.8 µM | 253 µM | 64.8 µM | 64.8 µM | 64.8 µM | 64.8 µM | > 64.8 µM | > 64.8 µM | > 100000 | > 100000 | > 100000 | > 100000 | 101 | > 30000 | > 64.8 | > 64.8 | > 64.8 | > 64.8 | > 64.8 | ≥ 0.119 | Activity (HepG2 [12]): 90%; selectivity ratio (hERG [17]): ≥ 0.119 |
| COc1ccc2nccc(OC[C@@H]3CC[C@@H](NC(=O)c4cc(F)c(Cl)c(F)c4)CO3)c2n1 | > 276 µM | 0.136 µM | 276 µM | 276 µM | 0.134 µM | 0.136 µM | > 276 µM | 276 µM | 445 | 677 | 579 | 73 | 101 | > 30000 | 0.136 (≈ 0.0631 µg/mL) | 0.269 (≈ 0.125 µg/mL) | > 276 | > 276 | 8.62 (≈ 4 µg/mL) | ≥ 224 | IC50 (HepG2 [18]): 9060 nM; selectivity ratio (hERG [17]): ≥ 224 |
| COc1ccc2nccc(CCN3CCC(NC(=O)c4cc(F)c(Br)c(F)c4)CC3)c2n1 | 253 µM | 0.061 µM | 63.3 µM | 0.247 µM | 0.061 µM | 0.247 µM | > 253 µM | 3.96 µM | 108 | 114 | 84 | 40 | 102 | 122 | 0.061 (≈ 0.0308 µg/mL) | 0.125 (≈ 0.0632 µg/mL) | > 253 | > 253 | 0.495 (≈ 0.25 µg/mL) | 1.99 | Activity (HepG2 [12]): 61%; selectivity ratio (hERG [17]): 0.493; LC50 at 114 h [19]: > 25 µg/mL |
| COc1ccc2nccc(CCN3CCC(NC(=O)c4ccc(I)c(F)c4)CC3)c2n1 | > 240 µM | 0.058 µM | 240 µM | 0.468 µM | 0.234 µM | 0.234 µM | > 240 µM | 240 µM | 114 | 277 | 261 | 43 | 102 | 96 | 0.058 (≈ 0.031 µg/mL) | 0.234 (≈ 0.125 µg/mL) | > 240 | > 240 | 0.468 (≈ 0.25 µg/mL) | 1.65 | Activity (HepG2 [12]): 89%; selectivity ratio (hERG [17]): 0.41 |
| COc1ccc2nccc(OC[C@H]3CC[C@H](NC(=O)c4ccc(I)c(F)c4)CC3)c2n1 | > 239 µM | 239 µM | 239 µM | 239 µM | 239 µM | 239 µM | > 239 µM | > 239 µM | > 100000 | > 100000 | > 100000 | > 100000 | 99.1 | > 30000 | > 239 | > 239 | > 239 | > 239 | > 239 | ≥ 0.125 | Activity (HepG2 [12]): 96%; selectivity ratio (hERG [17]): ≥ 0.125 |
| COc1ccc2nccc(CCN3CCC(NC(=O)c4cc(F)c(Cl)c(F)c4)CC3)c2n1 | > 278 µM | 0.137 µM | 69.4 µM | 0.542 µM | 0.135 µM | 0.271 µM | > 278 µM | 4.34 µM | 220 | 236 | 177 | 41 | 101 | 178 | 0.137 (≈ 0.0631 µg/mL) | 0.271 (≈ 0.125 µg/mL) | > 278 | > 278 | 2.17 (≈ 1 µg/mL) | 1.3 | Activity (HepG2 [12]): 84%; selectivity ratio (hERG [17]): 0.656 |
| COc1ccc2nccc(OC[C@@H]3CC[C@@H](NC(=O)c4ccc(I)c(F)c4)CO3)c2n1 | > 238 µM | 0.058 µM | 238 µM | 238 µM | 0.117 µM | 0.058 µM | > 238 µM | > 238 µM | 271 | 358 | 783 | 92 | 102 | > 30000 | 0.058 (≈ 0.0312 µg/mL) | 238 (≈ 128 µg/mL) | > 238 | > 238 | > 238 | ≥ 520 | IC50 (HepG2 [18]): 11200 nM; selectivity ratio (hERG [17]): ≥ 520 |
| COc1ccc2nccc(OC[C@H]3CC[C@H](NC(=O)c4cc(F)c(Cl)c(F)c4)CC3)c2n1 | > 277 µM | 277 µM | 277 µM | 277 µM | 277 µM | 277 µM | > 277 µM | > 277 µM | > 100000 | > 100000 | > 100000 | > 100000 | 100 | > 30000 | 277 (≈ 128 µg/mL) | > 277 | > 277 | > 277 | > 277 | ≥ 0.108 | Activity (HepG2 [12]): 96%; selectivity ratio (hERG [17]): ≥ 0.108 |

From ChEMBL document CHEMBL5385870, “Amide containing NBTI antibacterials with reduced hERG inhibition, retained antimicrobial activity against gram-positive bacteria and in vivo efficacy” (Eur J Med Chem, 2023)
